Assays:
Platelet = experiment: Inhibition of ADP-induced platelet aggregation in human platelet rich plasma by Borns method; type: functional
Summary of the method: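 Human platelet-rich plasma stimulated with ADP, with aggregation followed by Born's method.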

[1] = biological target: Integrin alpha-IIb/beta-3 (Homo sapiens) (UniProt P08514); experiment: Displacement of FITC-labeled fibrinogen from alphaIIbbeta3 in human platelets
Chain of Integrin alpha-IIb/beta-3 (Homo sapiens) (P08514 whole entry, looked up): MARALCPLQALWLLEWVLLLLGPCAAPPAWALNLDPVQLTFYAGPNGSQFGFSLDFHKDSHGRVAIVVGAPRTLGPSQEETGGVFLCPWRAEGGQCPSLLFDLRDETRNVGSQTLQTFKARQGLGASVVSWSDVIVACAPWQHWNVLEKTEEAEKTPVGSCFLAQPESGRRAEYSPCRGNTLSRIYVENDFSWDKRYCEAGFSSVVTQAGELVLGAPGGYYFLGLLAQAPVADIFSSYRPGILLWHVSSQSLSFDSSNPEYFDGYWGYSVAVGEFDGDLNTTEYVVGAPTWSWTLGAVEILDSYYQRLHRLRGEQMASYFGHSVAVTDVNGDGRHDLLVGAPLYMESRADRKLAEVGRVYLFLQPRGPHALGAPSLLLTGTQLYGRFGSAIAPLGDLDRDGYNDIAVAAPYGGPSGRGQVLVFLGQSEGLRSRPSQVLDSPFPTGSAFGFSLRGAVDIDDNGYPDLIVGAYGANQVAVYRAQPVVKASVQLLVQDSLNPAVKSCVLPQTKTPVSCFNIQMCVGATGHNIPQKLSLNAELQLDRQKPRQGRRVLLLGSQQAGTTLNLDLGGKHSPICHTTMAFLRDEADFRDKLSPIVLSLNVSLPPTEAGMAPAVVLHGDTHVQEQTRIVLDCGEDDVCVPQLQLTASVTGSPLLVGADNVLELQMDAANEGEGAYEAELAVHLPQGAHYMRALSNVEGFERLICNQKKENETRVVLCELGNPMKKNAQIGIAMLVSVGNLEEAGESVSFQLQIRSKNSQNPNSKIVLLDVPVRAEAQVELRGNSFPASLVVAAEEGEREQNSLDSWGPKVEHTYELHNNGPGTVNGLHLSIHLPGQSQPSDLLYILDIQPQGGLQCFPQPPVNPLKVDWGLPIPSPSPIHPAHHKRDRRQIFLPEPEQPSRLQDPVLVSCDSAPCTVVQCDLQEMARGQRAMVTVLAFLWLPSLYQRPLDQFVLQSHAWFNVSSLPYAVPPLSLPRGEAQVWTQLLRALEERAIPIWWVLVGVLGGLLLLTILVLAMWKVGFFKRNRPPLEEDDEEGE

Compound	IC50 (Platelet) [µM]	IC50 [1] [µM]
Cc1ccc(S(=O)(=O)N[C@@H](CNC(=O)Cc2cn(CCCC3CCNCC3)c3ccccc23)C(=O)O)cc1	4.5	–
CC(CC(=O)O)N1Cc2ccc(NC(=O)c3ccc4c(c3)CNCC4)cc2C1=O (racemic)	0.086	0.0065
CC(CC(=O)O)N1Cc2ccc(NC(=O)c3ccc(N4CCNCC4)cc3)cc2C1=O (racemic)	3.74	0.037
O=C(O)CN1Cc2ccc(NC(=O)c3ccc(C4CCNCC4)cc3)cc2C1=O	24	0.27
O=C(O)CCN1Cc2ccc(NC(=O)CCCC3CCNCC3)cc2C1=O	5.9	0.0055
CC(CC(=O)O)N1Cc2ccc(NC(=O)CCCC3CCNCC3)cc2C1=O (racemic)	5.4	0.35
O=C(O)CCNC(=O)c1ccc2c(c1)C(=O)N(CCC1CCNCC1)C2	0.025	–
N=C(N)c1ccc(C(=O)Nc2ccc3c(c2)CCN(CC(=O)O)C3)cc1	0.09	–
O=C(O)CCNC(=O)CCNC(=O)c1ccc2c(c1)CNCC2	1.1	0.022
O=C(O)CCN1Cc2ccc(NC(=O)c3ccc(N4CCNCC4)cc3)cc2C1=O	0.54	–
O=C(O)CCN1Cc2ccc(NC(=O)c3ccc4c(c3)CNCC4)cc2C1=O	1.1	0.0065
O=C(O)CCCN1Cc2ccc(NC(=O)c3ccc4c(c3)CNCC4)cc2C1=O	330	–
O=C(O)CCCN1Cc2ccc(NC(=O)c3ccc(C4CCNCC4)cc3)cc2C1=O	410	–
O=C(O)CN1Cc2ccc(NC(=O)c3ccc4c(c3)CNCC4)cc2C1=O	120	1.2
O=C(O)CN1Cc2ccc(NC(=O)CCCC3CCNCC3)cc2C1=O	66	–
O=C(O)CCN1Cc2ccc(NC(=O)c3ccc(C4CCNCC4)cc3)cc2C1=O	9.6	0.0068
CC(CC(=O)O)N1Cc2ccc(NC(=O)c3ccc(C4CCNCC4)cc3)cc2C1=O (racemic)	6.2	–
O=C(O)CCCN1Cc2ccc(NC(=O)CCCC3CCNCC3)cc2C1=O	51	–
